# Compound activity from PubChem BioAssay.
# This is a sample that favours compounds with a hit; in the whole collection about 2.4% have one here.
# bCat nuc transl – alters nuclear translocation of beta-catenin in HeLa cells; AID 1665; nuclear translocation activity, % at 5 µM; immunofluorescence imaging; 190,000 compounds, 0.3% hits;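 active means nuclear translocation activity above 50% at 5 µM, with a well cell count of 50 or more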;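 further: per-cell ratio of nuclear to cytoplasmic median beta-catenin stain intensity; plate controls were DMSO negative control for no effect and GSK-3 inhibitor IX positive control for full effect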
#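 System: HeLa cells, endogenous beta-catenin; compound dosing: 5 µM primary single dose, 0.1% DMSO, 0.02–20 µM confirmation series; incubation: 24 h compound exposure at 37°C, 5% CO2; signal: beta-catenin immunofluorescence imaging with DAPI; evaluation: % activation, nuclear-to-cytoplasmic median beta-catenin signal ratio per cell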
# STAT1 inh – inhibitors of IFN-gamma induced STAT1 signaling; NIH 3T3 STAT1-luciferase reporter, luminescence; inhibition, % at 5.5 µM; 200,000 compounds, 0.35% hits; AID 920;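 active means inhibition above a set limit, the mean inhibition across all tested compounds plus 3 SD, cut at about 34% in these data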;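 further: 0% = IFN-gamma with DMSO and 100% = IFN-gamma with 300 µM nifuroxazide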
# MT stabilize HCS – stabilizes microtubules in HeLa cells. HeLa tubulin immunostaining HCS, 24 h; share of cells brighter than vehicle mean+2SD. 200,000 compounds, 0.83% hits. % tubulin-high responders, % at 10 µM;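 active means plate Z-score above 3 for both tubulin-high and condensed-nucleus cell shares, with cell loss under 80%, at 10 µM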;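 further: anti alpha tubulin signal scored within the nucleus-defined area of each cell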
# STAT3 act-1 – STAT3 signaling activation | activation (% of control), % at 5.6 µM | U3A cells, IL-6 STAT3-luciferase reporter, luminescence; 100% = signal with IL-6 EC80 alone | AID 871 | 190,000 compounds, 0.91% hits;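 active means activation above the screen-wide mean of compound activation plus 3 SD, cut at about 130% in these data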;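 further: 0% = background luminescence of wells with medium and substrate only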
#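 Test system: human U3A cells carrying STAT3-luciferase construct; control set: IL-6-only wells as 100% reference; timing: compound pre-incubation 1 h before IL-6, then 6 h stimulation at 37 °C; also added: IL-6 stimulus at 33 ng/mL final; evaluation: % activation versus median of IL-6-stimulated wells; detection: reporter luminescence signal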
# STAT3 blocker – reduces IL-6 driven STAT3 reporter signal; U3A cells, IL-6 STAT3-luciferase reporter, luminescence; host cell line lacks STAT1; inhibition, % at 5.5 µM; 190,000 compounds, 0.89% hits;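 active means inhibition above the mean inhibition across all screened compounds plus 3 SD, cut at about 44% in these data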;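 further: 0% = DMSO only wells and 100% = 100 µM nifuroxazide control wells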
# STAT3 act-2 – confirmation of STAT3 signaling activators. shares compounds with STAT3 act-1. U3A STAT3-luciferase reporter, IL-6 potentiation, luminescence; U3A cells lack STAT1; 100 means same as IL-6 alone. potentiation (% of control), % at 5.7 µM. 1,200 compounds, 64% hits;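 active means percent activation of the STAT3 luciferase reporter above a set limit taken from the earlier primary screen, cut at about 130% in these data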;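 further: 0% = background signal of medium plus substrate and 100% = median of IL-6 with DMSO wells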
# NFkB act STAT3ct – counter-screen for STAT3 activators: NF-kappaB activation; shares compounds with STAT3 act-1; human cells, NF-kappaB reporter activation; activation (% of control), % at 5.7 µM; 1,200 compounds, 11% hits; AID 1309; in the data active means activation above about 120%;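 further: reporter induced by TNF-alpha stimulation; 100% = median of stimulated DMSO wells and 0% = no signal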
# STAT1 act – STAT1 activation in STAT3 activator counter-screen | shares compounds with STAT3 act-1 | NIH 3T3 STAT1-luciferase reporter, IFN-gamma, luminescence | activation (% of control), % at 5.7 µM | 1,200 compounds, 13% hits | AID 1318;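 active means activation above the solvent-only control well mean plus 3 SD, set per screening run, cut at about 120% in these data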;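 further: 100% = IFN-gamma with DMSO median signal so 100% means no change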
# Numbers without * were called inactive; / = no result shown.
SMILES,bCat nuc transl,STAT1 inh,MT stabilize HCS,STAT3 act-1,STAT3 blocker,STAT3 act-2,NFkB act STAT3ct,STAT1 act
O=C(Nc1cccc2ccccc12)c1ccc(OC(=S)N2CCOCC2)cc1,-0.9,-0.3,2.1,118.0,-17.2,/,/,/
CCOC(=O)c1ccc(NC2=CC(=O)C(=O)c3ccccc32)cc1,3.7,0.2,1.5,144.5*,-46.2,128.3,106.8,102.1
CC1=C(C#N)C(c2ccccc2O)C(C#N)=C(C)N1,-3.3,6.7,3.2,142.6*,-47.3,150.7*,102.8,99.2
COc1cc(OC)cc(C(=O)Nn2c(C)nc3ccccc3c2=O)c1,1.6,-0.7,4.4,108.5,-7.2,/,/,/
Cc1ccc(-c2nnn3c2nc(Cl)c2ccccc23)cc1,0.0,10.3,3.0,147.3*,-41.4,145.3*,112.0,102.2
Cc1oc(/N=C/c2ccc(O)cc2O)c(C#N)c1C,1.3,8.3,2.3,107.2,0.5,/,/,/
CN(CC(=O)Nc1nc2ccccc2s1)S(=O)(=O)c1ccc(Cl)cc1,/,-6.5,2.0,156.2*,-60.4,130.0,99.5,100.6
CCCCn1c2ccccc2c2nnc(SCC(=O)NC3=NN=C(c4ccccc4)CS3)nc21,1.3,2.4,2.9,136.4*,-50.0,107.4,110.5,117.7
Cc1ccccc1OCC(=O)OCC(=O)NCc1cccs1,0.7,-1.7,4.3,96.1,6.0,/,/,/
C(=C/c1ccnc2nc(SC/C=C/c3ccccc3)nn12)/c1ccccc1,-0.4,-2.6,1.3,92.8,14.4,/,/,/
CCN(CC)CCCC(C)NC(=O)c1cccc(S(=O)(=O)N2CCc3ccccc32)c1 (stereo unspecified),-1.0,-0.5,2.6,139.7*,-42.9,147.6*,101.9,100.1
COc1ccc(Cn2c(S(=O)(=O)CC(N)=O)nc3ccccc32)cc1[N+](=O)[O-],0.4,1.9,1.7,99.8,11.6,/,/,/
COc1ccc(OC)c(-c2nnc(NC(=O)C(C)Sc3nncn3C)s2)c1 (stereo unspecified),-0.1,-1.4,1.8,140.1*,-44.1,118.8,105.2,100.6
CCOc1ccc(-c2nnc(Nc3ccc(OC)c(C(=O)N4CCCCC4)c3)c3ccccc23)cc1,1.1,-3.8,4.5,96.6,-1.0,/,/,/
Cc1ccc(O)c(N=Cc2sc3ccccc3c2Cl)c1,-1.7,3.0,2.5,104.3,-6.4,/,/,/
Cc1cc(C)c(NC(=O)CS(=O)CC(=O)NCC2CCCO2)c(C)c1 (stereo unspecified),-5.5,1.1,5.4,140.0*,-46.5,123.8,106.4,104.1
CC(=O)c1c(C)[nH]c(C(=O)COc2ccc(C#N)cc2)c1C,-0.2,10.3,2.8,89.5,16.2,/,/,/
CCOc1ccccc1CNCc1ccc(C(=O)O)cc1,0.1,3.9,2.7,100.3,8.9,/,/,/
Cc1oc(/N=C/c2ccc(Cl)cc2)c(C#N)c1C,3.9,-9.3,3.2,145.6*,-49.9,136.4*,104.5,112.8
CCOC(=O)C1=C(O)c2ccccc2C(=O)/C1=C\c1ccc(CC)cc1,1.6,8.9,3.5,97.7,11.6,/,/,/
Oc1ccccc1-c1nnc(SCCN2CCOCC2)n1Cc1ccccc1,-5.7,0.6,7.8,167.8*,-80.5,147.3*,106.4,104.9
CN1c2ccccc2C(C)(C)C12C=Nc1c(ccc3ccccc13)O2 (stereo unspecified),0.7,13.4,2.1,165.8*,-77.8,150.1*,115.0,107.5
CCN(Cc1ccccc1)c1ccc(/C=C(\C#N)c2ccccn2)cc1,-0.7,-73.9,4.0,112.6,-20.6,/,/,/
Cc1cc(C)c2c(N)c(-c3nc4ccccc4[nH]3)sc2n1,0.6,-15.6,4.5,171.0*,-76.1,182.4*,116.7,110.6
CN1C(=O)SC(Nc2cccc3ccccc23)C1=O (stereo unspecified),3.0,-1.5,2.9,98.8,4.7,/,/,/
SMILES,bCat nuc transl,STAT1 inh,MT stabilize HCS,STAT3 act-1,STAT3 blocker,STAT3 act-2,NFkB act STAT3ct,STAT1 act
COC(=O)C1=C(C)NC(C)=C(C(=O)OC)C1c1ccc2ccccc2n1,-10.5,1.9,2.3,99.6,7.3,/,/,/
CCC1COC(c2cccn2Cc2ccccc2Cl)=N1 (stereo unspecified),-0.3,4.7,1.2,96.2,11.2,/,/,/
Cc1nn2c(-c3ccncc3)ccnc2c1Cl,3.3,-11.5,2.1,92.3,16.9,/,/,/
Oc1ccc(Br)cc1-c1cc(-c2ccccc2)n[nH]1,-9.4,-4.1,3.3,141.1*,-45.6,125.4,103.6,101.3
c1cncc(-c2noc(-c3cccc4ccccc34)n2)c1,2.3,-28.4,1.0,188.5*,-105.7,176.4*,123.7*,147.9*
O=C(O)c1[nH]c2ccccc2c1NS(=O)(=O)Cc1ccccc1,0.5,-0.9,5.9,154.6*,-56.6,165.1*,102.6,93.9
CCCn1c(SCC(=O)NC(C)(C)C)nnc1-c1ccco1,2.9,-7.1,2.8,103.8,0.2,/,/,/
Cc1ccc(-c2nc(CN(C)C3CCOC3)c(C)o2)s1 (stereo unspecified),0.8,-7.3,3.5,112.7,-9.4,/,/,/
CCN(CC)C(=O)c1ccc(/C=C/c2c[nH]c3ccccc23)[n+](C)c1,/,-3.4,2.9,117.0,-14.2,/,/,/
CC(C)CNc1nc(SCC(=O)Nc2ccccc2)nc(N2CCOCC2)n1,-5.1,5.2,0.5,96.5,6.4,/,/,/
COc1ccc(OC)c(NC(=O)c2cc3ccccc3o2)c1,/,-8.2,4.5,136.1*,-42.7,128.7,108.7,112.4
Cn1nc(-c2ccc(Cl)cc2)c2cc(C(=O)NCCN3CCOCC3)sc21,/,11.7,2.2,145.4*,-43.0,152.0*,105.2,99.4
Cc1ccc(NS(=O)(=O)c2cc(NC(=O)c3ccc4c(c3)NC(=O)CS4)ccc2Cl)c(C)c1,2.1,-7.8,2.8,106.1,-2.3,/,/,/
Fc1cccc(-c2nnn3c2nc(Cl)c2ccccc23)c1,-1.9,-11.2,3.6,165.1*,-71.9,183.2*,116.1,106.2
Cc1nc(NC(=O)c2ccco2)sc1-c1csc(Nc2ccc(Cl)cc2)n1,1.3,1.8,2.8,145.5*,-56.4,123.8,102.2,100.7
CCOC(=O)C(C(=O)Nc1nc2ccccc2s1)C1CCCCC1 (stereo unspecified),2.5,-3.5,2.9,142.6*,-49.2,123.8,109.0,99.9
C=CCOc1ccc(CNc2ccc3[nH]c(=O)[nH]c3c2)cc1OC,-4.0,-2.2,5.6,103.1,0.3,/,/,/
